Measurements reported in ChEMBL document CHEMBL1133541, “Conformationally constrained butyrophenones with affinity for dopamine (D(1), D(2), D(4)) and serotonin (5-HT(2A), 5-HT(2B), 5-HT(2C)) receptors: synthesis of aminomethylbenzo[b]furanones and their evaluation as antipsychotics” (J Med Chem, 2000).

Tests used:
[1] = target: T1, 5-hydroxytryptamine receptor 2B (Rattus norvegicus, UniProt P30994); test: Compound was evaluated for antagonism against serotonin (5-hydroxytryptamine 2B receptor ) receptor; format: functional; conditions: read-out: pA2 (converted)
In short: (§1)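 Rat stomach fundus strips in modified Krebs solution, 37 °C, carbogen-aerated organ baths; serotonin cumulative concentration-response curves (0.01 nM-10 µM), runs alternating with and without antagonist, 60 min rest between. Antagonism expressed as pA2 (-log antagonist concentration maintaining response when agonist doubled); 3-4 replicate experiments.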

[2] = target: T2, 5-hydroxytryptamine receptor 2C (Homo sapiens) (UniProt P28335); conditions: Bos taurus; 10e-6 M
T2 sequence (whole entry): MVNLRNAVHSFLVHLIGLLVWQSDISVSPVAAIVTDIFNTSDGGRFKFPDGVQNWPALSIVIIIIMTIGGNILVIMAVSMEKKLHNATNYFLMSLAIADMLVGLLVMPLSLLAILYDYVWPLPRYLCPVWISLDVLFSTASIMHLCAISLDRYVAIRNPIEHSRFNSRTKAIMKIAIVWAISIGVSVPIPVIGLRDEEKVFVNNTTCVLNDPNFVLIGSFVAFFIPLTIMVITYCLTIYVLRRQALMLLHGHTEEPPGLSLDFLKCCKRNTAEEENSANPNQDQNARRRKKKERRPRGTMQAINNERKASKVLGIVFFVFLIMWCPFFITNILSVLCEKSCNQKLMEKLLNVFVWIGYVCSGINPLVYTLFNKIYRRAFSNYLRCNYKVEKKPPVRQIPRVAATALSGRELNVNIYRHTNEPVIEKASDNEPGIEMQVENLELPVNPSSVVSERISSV

[3] = target: T3, 5-hydroxytryptamine receptor 2A (Rattus norvegicus, UniProt P14842); test: In vitro affinity against serotonin 5-hydroxytryptamine 2A receptor
[4] = In vitro affinity against Dopamine receptor D4; set-up: species or system Bos taurus
D(1A) dopamine receptor = D(1A) dopamine receptor (Rattus norvegicus, UniProt P18901); test: In vitro affinity against Dopamine receptor D1
Mus musculus [5] = test: Antipsychotic activity was determined in mice or rat within 20-30 min of administration
Mus musculus [6] = test: Effective dose administered in apomorphine induced climbing test in mice (in vivo); format: functional
Mus musculus [7] = test: Effective dose administered in catalepsy test in mice (in vivo); format: functional
In short: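 Mice (n = 6-12) tested 30 min after dosing: forepaws on one horizontal wire, hindpaws on another 6 cm away and 2 cm lower. Posture held over 30 s counted as catalepsy; ED50 by Litchfield-Wilcoxon method.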

[8] = target: T3, 5-hydroxytryptamine receptor 2A; test: In vitro affinity against serotonin ( 5-hydroxytryptamine 2A receptor ) receptor
In short: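 Rat frontal cortex membranes (male Sprague-Dawley), preincubated 37 °C 15 min to remove endogenous 5-HT, in Tris-HCl pH 8.07 with 4 mM CaCl2 and 0.1% ascorbic acid. [3H]ketanserin competition in triplicate, 1 µM methysergide masking as required, 30 min at 37 °C; filtration on PEI-soaked GF/C, scintillation counting; two replicate experiments.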

Mus musculus [9] = test: Effective dose administered in apomorphine induced climbing test in mice (in vivo); Value ranges from 0.8-1.44; format: functional
[10] = target: T1, 5-hydroxytryptamine receptor 2B; test: Compound was evaluated for antagonism against serotonin (5-hydroxytryptamine 2B) receptor; format: functional; conditions: read-out: pA2 (converted); in short: as §1
[11] = target: T2, 5-hydroxytryptamine receptor 2C (Homo sapiens); conditions: Bos taurus; 10e-6 M; remark: listed apart in the source

T1 sequence (P30994 whole entry): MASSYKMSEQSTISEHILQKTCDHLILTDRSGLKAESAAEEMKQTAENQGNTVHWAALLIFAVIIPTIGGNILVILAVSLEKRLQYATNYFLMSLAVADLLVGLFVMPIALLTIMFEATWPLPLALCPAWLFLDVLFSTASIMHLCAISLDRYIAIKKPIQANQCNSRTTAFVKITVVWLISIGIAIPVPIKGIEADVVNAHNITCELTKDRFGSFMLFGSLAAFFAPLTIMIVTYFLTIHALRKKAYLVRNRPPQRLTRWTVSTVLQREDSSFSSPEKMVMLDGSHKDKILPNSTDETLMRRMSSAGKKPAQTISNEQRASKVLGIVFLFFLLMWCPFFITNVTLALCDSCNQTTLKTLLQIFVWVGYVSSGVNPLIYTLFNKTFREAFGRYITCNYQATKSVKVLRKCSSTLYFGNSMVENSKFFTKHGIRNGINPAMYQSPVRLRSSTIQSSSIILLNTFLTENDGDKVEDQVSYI
T3 sequence (P14842 whole entry): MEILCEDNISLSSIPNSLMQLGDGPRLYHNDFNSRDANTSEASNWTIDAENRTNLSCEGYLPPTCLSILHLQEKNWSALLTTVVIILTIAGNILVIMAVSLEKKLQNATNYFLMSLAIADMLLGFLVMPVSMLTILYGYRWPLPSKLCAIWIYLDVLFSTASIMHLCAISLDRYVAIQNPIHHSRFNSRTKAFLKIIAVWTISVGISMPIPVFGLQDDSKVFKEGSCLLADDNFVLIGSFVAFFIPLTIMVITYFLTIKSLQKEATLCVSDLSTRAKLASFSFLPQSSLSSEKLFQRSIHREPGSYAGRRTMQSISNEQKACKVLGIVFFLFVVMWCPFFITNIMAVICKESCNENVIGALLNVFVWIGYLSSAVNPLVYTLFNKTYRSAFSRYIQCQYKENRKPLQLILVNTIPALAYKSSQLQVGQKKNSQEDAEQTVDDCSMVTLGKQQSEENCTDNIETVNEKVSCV
Chain of D(1A) dopamine receptor (P18901 whole entry): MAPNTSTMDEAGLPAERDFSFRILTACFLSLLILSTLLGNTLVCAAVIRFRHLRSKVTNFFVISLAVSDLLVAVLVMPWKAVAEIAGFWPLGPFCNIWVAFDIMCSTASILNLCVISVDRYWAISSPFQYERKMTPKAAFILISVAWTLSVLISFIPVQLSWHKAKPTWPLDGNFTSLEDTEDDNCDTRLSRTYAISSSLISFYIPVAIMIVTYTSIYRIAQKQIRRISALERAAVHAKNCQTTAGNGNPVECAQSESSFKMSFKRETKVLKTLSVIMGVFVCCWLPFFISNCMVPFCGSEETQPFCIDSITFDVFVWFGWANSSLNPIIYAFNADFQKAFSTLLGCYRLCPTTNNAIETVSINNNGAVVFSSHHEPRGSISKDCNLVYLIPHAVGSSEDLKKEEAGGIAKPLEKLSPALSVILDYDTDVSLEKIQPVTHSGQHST

SMILES | Kb [1] [nM] | Ki [3] [nM] | Log Ki [4] | further results
O=C(CCCCN1CCN(CC2CC(=O)c3ccoc3C2)CC1)c1ccc(F)cc1 (stereo not given) | 589 | 1260 | – | Inhibition [2]: 44.3%
CN1CCN(C2=Nc3cc(Cl)ccc3Nc3ccccc32)CC1 [CLOZAPINE] | – | – | -7.42 | –
O=C1CC(CN2CCC(c3noc4cc(F)ccc34)CC2)Cc2occc21 (stereo not given) | 245 | 10.7 | -7.68 | Ki (D(1A) dopamine receptor): 28.8 nM; ED50 (Mus musculus [5]): 0.48 mg/kg; ED50 (Mus musculus [6]): 0.34 mg/kg; ED50 (Mus musculus [7]): 3.84 mg/kg
COc1ccccc1N1CCN(CC2CC(=O)c3ccoc3C2)CC1 (stereo not given) | 646 | 2290 | – | –
O=C1CC(CN2CCN(c3ccccc3)CC2)Cc2occc21 (stereo not given) | > 100000 | – | – | Ki [8]: 21.9 nM
O=C1CC(CN2CCC(C(=O)c3ccc(F)cc3)CC2)Cc2occc21 (stereo not given) | – | – | -7.04 | Ki (D(1A) dopamine receptor): 195 nM; Ki [8]: 51.3 nM; ED50 (Mus musculus [9]): 0.95 mg/kg; ED50 (Mus musculus [5]): 1.21 mg/kg; ED50 (Mus musculus [7]): 3.44 mg/kg; Kb [10]: 195 nM
O=C1CC(CN2CCN(c3ncccn3)CC2)Cc2occc21 (stereo not given) | 1820 | > 100000 | – | –
O=C1CC(CN2CCN(c3ccccn3)CC2)Cc2occc21 (stereo not given) | 3470 | 8320 | – | –
O=C(CCCN1CCN(CC2CC(=O)c3ccoc3C2)CC1)c1ccc(F)cc1 (stereo not given) | 437 | 955 | – | Inhibition [11]: 3.7%
O=C(CCCN1CCC(O)(c2ccc(Cl)cc2)CC1)c1ccc(F)cc1 [HALOPERIDOL] | – | – | -8.2 | –
